{
  "source": "paper PMC7931646",
  "about": "(The Journal of Experimental Medicine, 2021)",
  "key": {"[1]": {"test": "GLP 28-d repeat-dose toxicity and in vivo micronucleus study in rats", "design": "species or system rat"}, "sodium channel (Site 2)": {"test_system": "sodium channel (Site 2)", "test": "CEREP off-target radioligand binding panel", "settings": "10 µM", "procedure,_shortened": "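CEREP secondary-pharmacology panel of 55 receptors, transporters and ion channels. Test compound at 10 µM was assessed for inhibition of binding of a radiolabelled reference ligand specific to each target. Result is percent inhibition of ligand binding.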"}},
  "data": [
    {"smiles": "COc1nc(-c2cc(C)c(N[C@@H](C)c3cc(F)cc(F)c3)nn2)ccc1-n1cnc(C)c1", "note": "[Compound 2, (S)-N-(1-(3,5-difluorophenyl)ethyl)-6-(6-methoxy-5-(4-methyl-1H-imidazol-1-yl)pyridin-2-yl)-4-methylpyridazin-3-amine]", "values": [
      {"measurement": "safety margin based on comparison of systemic exposures", "setting": "[1]; AUC at rat NOAEL vs predicted human AUC at 100 mg", "result": "more than 130 fold"},
      {"measurement": "AUC", "setting": "[1]; male, rat, in vivo, 60 mg/kg", "result": 586, "unit": "µg·h/mL"},
      {"measurement": "NOAEL at 28 d", "setting": "[1]; rat, in vivo", "result": 60, "unit": "mg/kg"},
      {"measurement": "GLP 28-d repeat-dose toxicity and in vivo micronucleus study", "setting": "[1]; rats, data not shown", "result": "negative"},
      {"measurement": "inhibition of ligand binding", "setting": "sodium channel (Site 2)", "result": "Greater than 50%"}
    ]}
  ]
}
